Measured values reported in ChEMBL document CHEMBL1127783, “Sugar-linked dithiocarbamates as modulators of metabolic and genotoxic properties of N-nitroso compounds” (J Med Chem, 1994).

How the values were obtained:
Rattus norvegicus [1] = species on record: Rattus norvegicus; experiment: Tested in vitro for N-nitrosodimethylamine (NDMA) demethylase activity at 0.5 mM for 2 mM concentration of formaldehyde; assay type: functional
Procedure, shortened: (§1)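 Liver microsomal fraction from untreated male Sprague–Dawley rats with NADPH-generating system. NDMA substrate 0.1–1 mM; test compound 2–20 mM or DDTC 2 mM added. Formaldehyde and acetaldehyde formed measured as (2,4-dinitrophenyl)hydrazones. Mean ± SD of three separate experiments.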

Rattus norvegicus [2] = species on record: Rattus norvegicus; experiment: Tested in vitro for N-nitrosodimethylamine (NDMA) demethylase activity at 0.1 mM for 0 mM concentration of acetaldehyde; assay type: functional; procedure, shortened: as §1
Rattus norvegicus [3] = experiment: Tested for exhalation of 14CO2 of compound (1.5mmol/kg, ip) was administered 1 h before and 5 h after the treatment of [14C]NDEA (28 mg/kg, 5 microCi/kg, ip) in experiment number 1; assay type: functional
Procedure, shortened: (§2)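 Male Sprague–Dawley rats (two per group) were fasted overnight. They received inhibitor or saline ip at 1.5 mmol/kg 1 h before and again after ip [¹⁴C]NDEA (28 mg/kg, 5 μCi/kg). Animals were then kept 24 h in an all-glass metabolism cage with air flow of 32 L/h. Exhaled air was dried over H₂SO₄, ¹⁴CO₂ was trapped in 1 N NaOH and counted, and the result is expressed as % of the given dose.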

Rattus norvegicus [4] = species on record: Rattus norvegicus; experiment: Tested in vitro for N-nitrosodimethylamine (NDMA) demethylase activity at 0.1 mM for 2 mM concentration of formaldehyde; assay type: functional; procedure, shortened: as §1
Rattus norvegicus [5] = species on record: Rattus norvegicus; experiment: Tested in vitro for N-nitrosodimethylamine (NDMA) demethylase activity at 0.1 mM for 0 mM concentration of formaldehyde; assay type: functional; procedure, shortened: as §1
Rattus norvegicus [6] = experiment: Tested for urinary excretion of radioactivity of compound (1.5 mmol/kg, ip) was administered 1 h before and 5 h after the treatment of [14C]-NDEA (28 mg/kg, 5 microCi/kg, ip) in experiment number 2; assay type: functional, organism-based
Procedure, shortened: (§3)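 Male Sprague–Dawley rats, fasted overnight, two per group. Inhibitor 1.5 mmol/kg ip or saline, then [14C]NDEA 28 mg/kg (5 μCi/kg) ip 1 h later, then a second inhibitor dose. Rats kept 24 h in all-glass metabolism cages, urine collected into ice-cold flask with NaOH. Total urinary radioactivity and unchanged [14C]NDEA measured after extraction with internal standard; given as % of dose.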

Rattus norvegicus [7] = species on record: Rattus norvegicus; experiment: Tested in vitro for N-nitrosodimethylamine (NDMA) demethylase activity at 0.1 mM for 2 mM concentration of acetaldehyde; assay type: functional; procedure, shortened: as §1
Rattus norvegicus [8] = experiment: Tested for unchanged NDEA 24 h administration of [14C]-NDEA in urine in experiment number 1; assay type: functional; procedure, shortened: as §3
Rattus norvegicus [9] = experiment: Tested for exhalation of 14CO2 of compound (1.5mmol/kg, ip) was administered 1 h before and 5 h after the treatment of [14C]NDEA (28 mg/kg, 5 microCi/kg, ip) in experiment number 2; assay type: functional; procedure, shortened: as §2
Rattus norvegicus [10] = species on record: Rattus norvegicus; experiment: Tested in vitro for N-nitrosodimethylamine (NDMA) demethylase activity at 0.5 mM for 2 mM concentration of acetaldehyde; assay type: functional; procedure, shortened: as §1
Rattus norvegicus [11] = species on record: Rattus norvegicus; experiment: Tested in vitro for N-nitrosodimethylamine (NDMA) demethylase activity at 1 mM for 2 mM concentration of acetaldehyde; assay type: functional; procedure, shortened: as §1
Rattus norvegicus [12] = species on record: Rattus norvegicus; experiment: Tested in vitro for N-nitrosodimethylamine (NDMA) demethylase activity at 1 mM for 2 mM concentration of formaldehyde; assay type: functional; procedure, shortened: as §1
Rattus norvegicus [13] = experiment: Tested for urinary excretion of radioactivity of compound (1.5mmol/kg, ip) was administered 1 hr before and 5 hr after the treatment of [14C]-NDEA (28 mg/kg, 5 microCi/kg, ip) in experiment number 1; assay type: functional, organism-based; procedure, shortened: as §3

CCN(CC)C(=S)[S-].[Na+] [DITIOCARB SODIUM]
Formaldehyde (Rattus norvegicus [1]): 0.3 nM (mg of protein)-1 | Acetaldehyde (Rattus norvegicus [2]): 0 nM (mg of protein)-1 | Exhal+B1718ation of 14CO2 (Rattus norvegicus [3]): 17.2% | Formaldehyde (Rattus norvegicus [4]): 0.6 nM (mg of protein)-1 | Formaldehyde (Rattus norvegicus [5]): 4.8 nM (mg of protein)-1 | Radioactivity in urine (Rattus norvegicus [6]): 17.8% | Acetaldehyde (Rattus norvegicus [7]): 2.2 nM (mg of protein)-1 | Unchanged NDEA (Rattus norvegicus [8]): 15.7% | Exhal+B1718ation of 14CO2 (Rattus norvegicus [9]): 20.5% | Acetaldehyde (Rattus norvegicus [10]): 0.6 nM (mg of protein)-1 | Acetaldehyde (Rattus norvegicus [11]): 0.06 nM (mg of protein)-1 | Formaldehyde (Rattus norvegicus [12]): 0 nM (mg of protein)-1 | Radioactivity in urine (Rattus norvegicus [13]): 20.7%
